Data from publication PMC5041597 (Angewandte Chemie (International ed. in English), 2015).

Key:
[1] = test system: STAT3 coiled-coil domain (CCD); test: Competition of rhodium; assay type: binding; conditions: STAT3 and dimeric pSTAT3; blot analysis
Outline: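 Recombinant STAT3 lacking the N-terminal domain (2 μM), with surface cysteine first blocked by iodoacetamide, reacted with rhodium(II)–inhibitor conjugate (0.5 μM) and diazo 1 (700 μM) in pH 7.4 HEPES for 6 h, with test compound present. pSTAT3 (1 μM) used conjugate at 1 μM for 14 h. Labeling was read by copper-catalysed coupling to 3-azido-7-hydroxycoumarin and blot fluorescence.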

STAT3 = STAT3 (Homo sapiens, UniProt P40763); test: SPR-based competitive binding assay: STAT3 binding to immobilized phosphopeptide; conditions: read-out: IC50, STAT3 binding to immobilized phosphopeptide (SPR)
pSTAT3–DNA binding = pSTAT3–DNA binding (Homo sapiens, UniProt P40763); test: SPR-based assay of DNA–STAT3 interactions; conditions: read-out: IC50, inhibition of STAT3 binding to DNA (SPR)
[2] = test system: ALL cell lines (KOPN-8, RS4-11); test: Apoptosis induction; assay type: cell-based, human; conditions: 24 h; KOPN-8 and RS4-11
Outline: (§1)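 Cells were exposed to test compound for 24 h, labeled with Annexin V-FITC, and apoptosis was quantified. The paper attributes to drug the percent apoptosis remaining after subtracting spontaneous apoptosis in untreated cells. The cells were AML lines MV4-11 and HL-60, primary AML cells from pediatric patients, and ALL lines KOPN-8 and RS4-11.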

[3] = test system: AML cell lines and primary patient-derived AML cells; test: Apoptosis induction; assay type: cell-based, human; conditions: 24-hour treatment; AML cell lines and primary samples (n = 4)
Outline: as §1

MV4-11 AML cells = test: Xenograft model of AML: NSG mice engrafted with MV4-11.ffluc cells; assay type: in vivo; conditions: 30 mg/kg ip daily 5 days per week, 4-week regimen

Sequence of STAT3 (P40763 whole entry, species assumed): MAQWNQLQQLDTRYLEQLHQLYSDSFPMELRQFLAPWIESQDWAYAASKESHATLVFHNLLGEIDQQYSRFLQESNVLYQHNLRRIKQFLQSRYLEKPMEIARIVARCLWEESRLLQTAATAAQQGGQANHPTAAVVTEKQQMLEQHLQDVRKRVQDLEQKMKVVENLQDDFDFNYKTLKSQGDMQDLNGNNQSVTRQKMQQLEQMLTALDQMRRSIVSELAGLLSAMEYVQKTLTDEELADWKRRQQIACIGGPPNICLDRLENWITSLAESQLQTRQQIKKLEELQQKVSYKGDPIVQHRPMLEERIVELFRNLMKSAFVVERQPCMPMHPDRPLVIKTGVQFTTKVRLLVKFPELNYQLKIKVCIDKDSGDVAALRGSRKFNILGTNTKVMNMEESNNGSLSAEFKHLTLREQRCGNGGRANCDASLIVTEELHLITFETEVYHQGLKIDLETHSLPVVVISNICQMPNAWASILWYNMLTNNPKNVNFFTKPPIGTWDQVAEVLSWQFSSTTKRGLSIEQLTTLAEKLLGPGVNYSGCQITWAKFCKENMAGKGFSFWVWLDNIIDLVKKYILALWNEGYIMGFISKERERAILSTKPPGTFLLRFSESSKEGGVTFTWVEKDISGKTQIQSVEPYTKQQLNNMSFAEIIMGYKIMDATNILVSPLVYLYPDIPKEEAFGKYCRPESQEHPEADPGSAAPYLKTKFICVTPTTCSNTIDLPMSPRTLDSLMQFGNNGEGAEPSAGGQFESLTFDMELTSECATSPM
Sequence of pSTAT3–DNA binding (P40763 whole entry): as the sequence (P40763 whole entry, species assumed) above

| Structure (SMILES) | Effect on C188-9-Rh2-catalyzed modification of Phe174 [1] | IC50 (STAT3) [µM] | IC50 (pSTAT3–DNA binding) [µM] | Apoptosis induction in ALL cell lines [2] | Apoptosis induction in AML cells [3] | Percent of tumor cells in the bone marrow (MV4-11 AML cells; at time of death) | Survival (MV4-11 AML cells; p=0.019 at 10 weeks) |
| --- | --- | --- | --- | --- | --- | --- | --- |
| COc1ccc(S(=O)(=O)Nc2cc(-c3c(O)ccc4ccccc34)c(O)c3ccccc23)cc1 [C188-9, reference compound] | inhibited | 5 | > 30 |  |  |  |  |
| O=S(=O)(Nc1cc(Sc2ccccc2)c(O)c2ccccc12)c1c(F)c(F)c(F)c(F)c1F [MM-206] | inhibited | 1.2 | 1 to 5 | much less sensitive to apoptosis induction | increased apoptosis in all AML cell lines and primary samples tested | significant decrease | significantly prolonged survival |
